This is a sample that favours compounds with a hit; in the whole collection about 2.6% have one here.
ASAP1 GAP inh: ASAP1 ArfGAP inhibition; Q9ULH1; inhibition, % at 16.5 µM; ASAP1-stimulated ARF1 GTP hydrolysis, GDP FP detection; 360,000 tested, 0.19% active; AID 624377; in the data active = inhibition above about 25%;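 note: 0% = vehicle with enzyme and substrate and 100% = no enzyme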
Target sequence (Q9ULH1 325-724 limits assumed): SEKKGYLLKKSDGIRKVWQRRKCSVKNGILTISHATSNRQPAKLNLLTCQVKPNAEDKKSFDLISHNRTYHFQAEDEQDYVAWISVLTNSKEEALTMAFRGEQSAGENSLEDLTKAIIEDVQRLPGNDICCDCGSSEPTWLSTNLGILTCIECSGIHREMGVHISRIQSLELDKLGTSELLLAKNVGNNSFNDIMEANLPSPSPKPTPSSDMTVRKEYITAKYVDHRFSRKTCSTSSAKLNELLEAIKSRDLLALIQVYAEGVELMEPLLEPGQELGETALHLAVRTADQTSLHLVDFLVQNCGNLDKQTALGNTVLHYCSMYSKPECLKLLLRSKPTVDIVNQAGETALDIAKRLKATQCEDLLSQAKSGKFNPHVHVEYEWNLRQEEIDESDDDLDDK
esBAF inh: inhibitors of esBAF chromatin remodeling in mouse ES cells. Bmi1-luciferase knock-in reporter, 24 h; 100% = twice the neutral-well signal. reporter increase, % at 12.5 µM. 350,000 tested, 2% active. AID 602393; in the data active = activation above about 40%;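 note: 0% = median of the plate's neutral control wells and 100% = double that signal; a rise in the Bmi1 reporter signal indicates esBAF inhibition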
ARFGAP1 inhibitor: rat ARFGAP1 inhibition. 360,000 tested, 0.26% active. inhibition, % at 16.5 µM. Arfgap1-stimulated ARF1 GTP hydrolysis, GDP FP detection. AID 651572. Q62848;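 active = inhibition above a per-plate limit, mean inhibition of low control wells plus 3 SD, cut at about 25% in these data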;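 note: 0% = DMSO wells with enzyme and 100% = wells lacking Arfgap1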
Target sequence (Q62848 1-136 limits assumed): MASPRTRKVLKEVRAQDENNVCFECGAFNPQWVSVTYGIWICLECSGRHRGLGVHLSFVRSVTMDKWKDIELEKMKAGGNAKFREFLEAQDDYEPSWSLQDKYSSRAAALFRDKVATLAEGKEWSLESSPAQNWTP
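System: truncated rat Arfgap1 GAP domain / Medium: HEPES-based buffer, pH 7.5 / Also added: N-terminally truncated human ARF1-GTP substrate / Incubation: enzyme reaction 120 min at 25 °C after 20 min preincubation / Measured by: FP of antibody-bound GDP Alexa 633 tracer, ex 620/em 688 nm / Replicates: singlicate, each compound tested once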
SMARCA2 activ: SMARCA2 function activation, primary screen; MG213 cells, MMTV-luciferase reporter, dexamethasone, overnight; activation, % at 9.1 µM; 370,000 tested, 1% active; AID 652017; in the data active = activation above about 7.8%;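 note: 0% = vehicle wells and 100% = reference activator wells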
SMARCA2 act conf: confirmation of SMARCA2 (BRM) function activators | shares compounds with SMARCA2 activ | AID 652260 | activation, % at 9.1 µM | MG213 cells, MMTV-luciferase with dexamethasone, luminescence, overnight; MG213 cells expressing E1A, Rb sequestered; DMSO wells 0%, reference activator 100% | 3,500 tested, 30% active;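 active = activation above its plate's cutoff, the mean activation of tested wells plus 3 SD, cut at about 7.9% in these data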
VP16 Luc act: activates GAL4-VP16 luciferase, flagging SMARCA2 activator hits. shares compounds with SMARCA2 activ. HEK293 GAL4-VP16 pG5luc reporter, luciferase luminescence; scaled: DMSO wells 0%, SAHA wells 100%. activation, % at 9.1 µM. 3,500 tested, 41% active. AID 686939;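 active = activation above the solvent-only control well mean plus 3 SD, averaged across control plates, cut at about 5.2% in these data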
The depositor's hits bear a star; · = not tested or not shown.

SMILES	ASAP1 GAP inh	esBAF inh	ARFGAP1 inhibitor	SMARCA2 activ	SMARCA2 act conf	VP16 Luc act
O=C(OCc1cc(=O)oc2cc(O)ccc12)c1cc(S(=O)(=O)N2CCOCC2)ccc1F	-4	3	-1	8.4*	12*	-1
COc1cccc(S(=O)(=O)N(C)C[C@H]2Oc3cc(C4=CCCC4)ccc3S(=O)(=O)N([C@H](C)CO)C[C@@H]2C)c1	·	8	·	·	·	·
COc1ccc2cc3cc(C(=O)N4CCCC(C)C4)oc3nc2c1 (stereo not drawn)	-4	16	7	8.8*	3	9.2*
CC(=O)C1=C(C)NC(SCC(=O)c2ccc(Cl)c(Cl)c2)=C(C#N)C1c1ccco1 (stereo not drawn)	-14	-4	3	8.6*	-5	0
O=C(/C=C/c1ccccc1[N+](=O)[O-])NCc1ccc(Cl)cc1	4	·	11	2	·	·
C[C@@H]1CCCCO[C@@H](CN(C)Cc2ccc(Cl)c(Cl)c2)[C@@H](C)CN([C@H](C)CO)C(=O)c2cc(NS(=O)(=O)c3cn(C)cn3)ccc2O1	·	-1	·	·	·	·
CCOC(=O)N1CCN(c2c(N3CCC(N4CCCCC4)CC3)c(=O)c2=O)CC1	14	-4	10	8.0*	0	2
Nc1c(C(=O)O)ccc2c1C(=O)c1ccccc1C2=O	-5	·	-2	4	·	·
C=CCn1c(-c2ccc(OC)c(OC)c2)n[nH]c1=S	-4	·	0	-9	·	·
C[C@@H]1CN([C@@H](C)CO)C(=O)c2cc(NS(=O)(=O)c3ccc(Cl)cc3)ccc2O[C@@H]1CN(C)S(=O)(=O)c1ccc(Cl)cc1	·	2	·	·	·	·
Cc1ccc(C(=O)Nc2cccc(C(=O)N3CCOCC3)c2)cc1	15	21	6	16*	8.3*	3
C[C@@H](NC(=O)[C@@H]1[C@@H](CO)[C@@H]2Cn3c(cccc3=O)[C@@H]2N1Cc1ccncc1)c1ccccc1	·	-2	·	·	·	·
CC(c1ccccc1)N1CCn2c(nc3cc(NC(=O)c4cccs4)ccc32)C1 (stereo not drawn)	4	15	0	9.9*	7	3
Cc1ccc(-n2c(C)cc(C=C(C#N)C#N)c2C)cc1	-1	11	-1	12*	1	2
Cc1noc(C)c1NC(=O)Nc1ccc2c(c1)CC(=O)N([C@H](C)CO)C[C@H](C)[C@@H](CN(C)C(=O)Nc1c(C)noc1C)O2	·	-2	·	·	·	·
Cc1ccccc1-n1c(C)nnc1SCC(=O)NNC(=O)c1ccccc1	3	·	9	8.0*	5	1
O=c1c2[nH]c3cccc(Cl)c3c2ncn1CC1CCCO1 (stereo not drawn)	-2	·	4	8.2*	5	3
S=C(Nc1ccccc1)c1ccccn1	13	80*	-1	8.2*	30*	9.4*
CN1C[C@@H]2[C@H](c3ccccc31)[C@H](CO)N2C(=O)C1CCCC1	·	0	·	·	·	·
C=CCn1c(-c2c(C)nc3cc(C)ccn23)n[nH]c1=S	4	·	8	9.1*	-3	0
CC(C)(C)c1ccc(C(=O)Nc2cccc(C(=O)N3CCOCC3)c2)cc1	-11	·	8	6	·	·
Cc1ccc(NC(=O)c2ccc(OC(=O)c3cc4ccccc4o3)cc2)cc1	14	60*	-2	9.1*	7	14*
COc1ccccc1[N+](=O)[O-]	0	-3	7	-5	·	·
C[C@@H]1CN([C@@H](C)CO)C(=O)c2cc(-c3cccc(F)c3)cnc2O[C@@H]1CN(C)C(=O)c1ccccn1	·	2	·	·	·	·
C[C@@H]1CCCCO[C@@H](CN(C)C(=O)Nc2ccc(F)cc2)[C@H](C)CN([C@@H](C)CO)C(=O)c2cc(NS(=O)(=O)c3ccc(F)cc3)ccc2O1	·	18	·	·	·	·
SMILES	ASAP1 GAP inh	esBAF inh	ARFGAP1 inhibitor	SMARCA2 activ	SMARCA2 act conf	VP16 Luc act
O=C(O)c1cccc(Oc2ccccc2[N+](=O)[O-])c1	-5	-7	1	12*	-1	2
O=c1c2[nH]c3cccc(Cl)c3c2ncn1CCN1CCCCC1	13	-1	0	1	·	·
Cc1nnc(SCC(=O)NNC(=O)c2ccccc2)n1-c1ccccc1	0	·	4	-4	·	·
CC(=O)C1=C(C)NC(SCC(=O)c2cc(Cl)ccc2Cl)=C(C#N)C1c1ccco1 (stereo not drawn)	-3	·	9	-3	·	·
CN(C)c1ccc(NC(=O)/C=C/c2ccccc2Cl)cc1	-4	·	-7	8.2*	7	11*
COc1ccc(-c2nnc(-c3ccc(N(C)C)cc3)o2)cc1	3	37	-5	16*	12*	1
CN1[C@@H]2Cn3c(ccc(C4=CCCC4)c3=O)[C@H]1[C@@H](C(=O)NC1Cc3ccccc3C1)[C@@H]2CO	·	2	·	·	·	·
COCCNC(=O)C[C@@H]1C[C@@H]2c3cc(NC(=O)Nc4ccc(C(F)(F)F)cc4)ccc3O[C@@H]2[C@H](CO)O1	·	0	·	·	·	·
CCCS(=O)(=O)NC(=O)C1(C)CCCN(C(=O)c2cccc3ccccc23)C1 (stereo not drawn)	6	-8	0	5	·	·
O=C(Nc1ccccc1Br)C1CCN(C(=O)Cc2ccccc2)CC1	-20	·	-3	9.0*	-3	2
CCOc1ccc(NC(=O)C2Cc3ccccc3CN2S(=O)(=O)CC)cc1 (stereo not drawn)	7	6	7	10*	0	1
COc1ccccc1Oc1ccccc1[N+](=O)[O-]	-2	·	4	10.0*	0	3
O=C(O)c1cccc(Oc2ccc(C(=O)O)c([N+](=O)[O-])c2)c1	-1	-3	-1	1	·	·
O=C(/C=C/c1ccccc1Cl)NCc1ccccc1	-1	53*	-6	11*	2	2
O=C(CN1C(=O)S/C(=C/C=C/c2ccccc2)C1=O)Nc1ccc(C(=O)O)cc1	-14	·	8	12*	1	0
O=[N+]([O-])c1cccnc1Oc1ccccc1F	0	-9	-3	9.6*	1	2
Nc1ccc2c(c1Cl)C(=O)c1ccc(N)c(Cl)c1C2=O	12	41	1	10*	23*	5.2*
CCN(CC)c1ccc(NC(=O)/C=C\c2ccccc2Cl)cc1	8	37	8	6	·	·
CCS(=O)(=O)N1Cc2ccccc2CC1C(=O)Nc1ccc(F)c(F)c1 (stereo not drawn)	-6	35	-6	15*	8	4
CCS(=O)(=O)N1Cc2ccccc2CC1C(=O)Nc1cccc(C)c1 (stereo not drawn)	11	·	1	1	·	·
CNC[C@@H]1OCCCC[C@H](C)Oc2ccc(NC(=O)Nc3ccc(F)cc3)cc2C(=O)N([C@@H](C)CO)C[C@H]1C	·	-3	·	·	·	·
CCCS(=O)(=O)NC(=O)C1(C)CCCN(C(=O)c2ccccc2C(F)(F)F)C1 (stereo not drawn)	0	-13	10	8.1*	2	2

Bioassay records as filed in PubChem BioAssay.
